# High-throughput results (PubChem BioAssay)
# Shown is part of a subset that was picked to be rich in hits.
# XBP1 UPR activ: adaptive UPR (XBP1) activation | CHO-XBP1 luciferase reporter, IRE1-XBP1 UPR activation, luminescence; percent of tunicamycin response, DMSO as zero | activation, % at 20 µM | 330,000 tested, 0.33% active;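 active = versus positive control, 20 µM dose yields 30% or more activation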;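 also: 100% = tunicamycin at 10 µg/mL and 0% = DMSO only wells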
#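 Material: IRE1-XBP1 luciferase reporter CHO line / Quantity: one thousand reporter cells per well / Buffer or medium: F12 with 10% serum / Compound: 20 µM single concentration, DMSO 1% / Times: 6 h treatment, 37 °C / Detection: Steady-Glo luciferase glow luminescence, 10 min after reagent addition / Benchmarks: tunicamycin high, DMSO low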
# Lmaj promast: Leishmania major promastigote growth inhibition; Leishmania major promastigotes, resazurin fluorescence viability; inhibition, % at 10 µM; 200,000 tested, 9% active; in the data active = inhibition above about 50%;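 also: promastigotes grown with compound for 44 hours at 28 °C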
# UPR CHOP act: activators of apoptotic arm of unfolded protein response (CHOP) | 330,000 tested, 0.34% active | activation, % at 10 µM | CHO-CHOP luciferase reporter, UPR activation, luminescence; percent of tunicamycin response over DMSO baseline;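 active = at 10 µM dose, activation of 40% or more, normalized to positive control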;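 also: 100% = tunicamycin at 10 µg/mL and 0% = DMSO alone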
#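 Material: CHO-CHOP cells, stable luciferase reporter of PERK-eIF2a-CHOP signalling; quantity: 500 reporter cells seeded per well; buffer or medium: F12 medium containing 10% fetal bovine serum; compound: one dose, 10 µM in 0.5% DMSO; incubation: 6 h compound treatment, 37 °C; measured by: Steady-Glo luciferase luminescence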
# T cruzi repl: blocks replication of Trypanosoma cruzi | T. cruzi beta-gal in NIH3T3, luminescence, 90 h | 300,000 tested, 1.4% active | inhibition, % (no concentration beside the values);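 active = mean inhibition across valid replicates above about 55%, limit read from the data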;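 also: signal also drops with host cell toxicity which is not excluded here; 0% = plate median of DMSO wells and 100% = zero luminescence signal; higher percent means less beta-gal luminescence so fewer parasites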
#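 Material: NIH/3T3 host cells with β-galactosidase reporter T. cruzi; Input: 5,000 host fibroblasts per well; Medium: DMEM, 2% fetal bovine serum; Compound: 50 nL DMSO compound solution per well; Schedule: 3 h host attachment, then at least 90 h co-culture; Detection: luminescent β-galactosidase signal after 60 min lysis.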
# Dynein cargo inh: blocks dynein driven cargo transport along microtubules; 3617.4 mouse cells, GR-EGFP nuclear translocation imaging; test concentration mostly 20 µM; stimulated with dexamethasone, 1 µM; stronger effect = lower value; z-score, hits read low; 220,000 tested, 0.47% active; AID 1381;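 active = plate z-score of nuclear minus cytoplasmic receptor signal below a set negative limit, without overly bright fluorescence or cell loss, cut at about -3.5 in these data, passing the limit was not always enough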;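 also: z-score of nuclear minus cytoplasmic ring GR-EGFP intensity difference per well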
#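 Buffer or medium – tet-free medium with charcoal-stripped serum · Signal – automated 10x imaging of fixed Hoechst-stained cells · Also added – dexamethasone agonist, 1.0 µM final, for 30 min · Incubation – induction 48 h, compound 1 h, agonist 30 min · Read-out – GR-EGFP nuclear translocation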
# CHOP inhibitor: blocks CHOP induction under ER stress | CHO-K1 CHOP-promoter luciferase, tunicamycin-induced, 15-18 h | inhibition, % at 10 µM | 220,000 tested, 3.8% active | AID 2732;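 active = compounds that reduced the stress-induced luciferase reporter signal by more than about 70% of percent inhibition, limit read from the data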;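 also: 0% = tunicamycin plus vehicle and 100% = wells without tunicamycin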
# * hit, by the source's call; . = no result given.
SMILES,XBP1 UPR activ,Lmaj promast,UPR CHOP act,T cruzi repl,Dynein cargo inh,CHOP inhibitor
Cc1ccc(O)c(-c2cc(-c3ccccc3[N+](=O)[O-])[nH]n2)c1,0,57*,4,-5,0.21,8
COc1cc(CNCCc2ccccc2F)ccc1OCc1ccc(Cl)nc1,3,100*,1,47,-0.93,35
Cc1cc(C)n(CCOC(=O)c2sc3ccccc3c2Cl)n1,1,-2,2,-5,0.63,74*
CCOC(=O)c1ccc(C(=S)N2CCCC2)cc1,0,.,2,-8,.,.
CN(C(=O)COC(=O)C(C)(C)Oc1ccc(Cl)cc1)c1c(N)n(Cc2ccccc2)c(=O)[nH]c1=O,-1,.,-1,-19,.,.
COCCCn1cnnc1SC(C)C(=O)Nc1ccc(S(=O)(=O)N2CCOCC2)cc1 (configuration not stated),-3,.,-1,.,.,.
Cc1cccc(Nc2nnc(SCC(=O)Nc3cccc(S(=O)(=O)N4CCCCC4)c3)s2)c1,1,43,3,-4,-0.65,14
O=[N+]([O-])c1ccccc1OCCCN1CCOCC1,3,42,-1,-13,-0.46,-13
Cc1ccc(Cl)cc1NC(=O)c1cc2ccccc2cc1O,2,.,26,16,0.062,82*
COc1cc(NC(=O)Cn2c(=O)n(-c3cccc(C)c3)c(=O)c3c(C)c(C)sc32)cc(OC)c1,8,0,0,20,0.2,92*
CC(C)Oc1cccc(C(=O)NC(=S)Nc2cccc(NC(=O)c3ccccc3Cl)c2)c1,-1,86*,2,14,-0.63,10
COc1ccc(-c2[nH]c(-c3ccc(C)cc3)nc2SCC(=O)NC2CCCC2)cc1,-1,84*,1,18,0.65,52
N#CCCN(CCN1CCCC1)S(=O)(=O)c1ccc(-c2ccc([N+](=O)[O-])cc2)cc1,4,93*,0,13,0.29,16
Cc1oc(-c2cccc3ccccc23)nc1CN1CCN(c2ncnc3ccccc23)CC1,2,14,0,37,-0.39,82*
O=C(COc1ccc(-c2ccccc2)cc1)NNC(=O)Nc1ccc(F)cc1F,-2,.,2,-14,.,.
S=C(Nc1ccc(Br)cc1)N1CCn2cccc2C1c1cccnc1 (configuration not stated),.,96*,.,79*,-1.7,30
CC(C)OCCCNC(=O)C(Cc1ccccc1)NS(=O)(=O)c1ccc2c(c1)CCC(=O)N2 (configuration not stated),-1,.,-1,-3,.,.
CC12CCC(C(=O)NNC(=O)c3ccccc3)(OC1=O)C2(C)C (configuration not stated),-8,.,1,0,.,.
CCOc1ccc(C(c2c(NC(=O)c3ccccc3)sc(C)c2C)N2CCN(C)CC2)cc1 (configuration not stated),0,52*,1,29,-0.072,26
COc1ccc(-c2cc(C(=O)Nc3ccc(S(=O)(=O)Nc4onc(C)c4C)cc3)c3ccccc3n2)cc1,-3,.,1,-17,0.43,17
O=C(NC(=S)N1CCCCC1CO)c1cc(Br)ccc1Cl (configuration not stated),1,.,3,.,.,.
CCn1c2ccc(F)cc2c2nnc(SCCN3CCCCC3)nc21,0,.,0,63*,.,.
O=[N+]([O-])c1nn(-c2ccccc2)n(O)c1=NCc1ccc2c(c1)OCO2,-1,16,0,42,-0.67,6
FC(F)(F)c1cccc(NC(=S)NNC(=S)Nc2ccc(Cl)cc2)c1,5,.,1,56*,-0.19,56
Oc1c(I)cc(I)c2cccnc12,-4,-3,0,0,-0.47,1
